Measured values gathered from unrelated publications.
Target: Tyrosine-protein kinase Fer (FER, Homo sapiens, UniProt P16591)

COc1cc(Cl)c(C(=O)N[C@@H](CN[C@H]2CC[C@@H](N)CC2)Cc2ccc(C#N)cc2)cc1-c1ccc(CN[C@H](C)c2ccc(C)cc2)o1
remaining activity (enzyme activity, inhibitor; 1 µM): 96%

Cc1ccc(Nc2nccc(N(C)c3ccc4c(C)n(C)nc4c3)n2)cc1S(N)(=O)=O
inhibition (enzyme activity, inhibitor; 0.3 µM): -24%

COc1ccc(C(=O)Nc2sc3c(c2C(N)=O)CCCC3)cc1OC
remaining activity (enzyme activity, inhibitor; 0.5 µM): 89.8%

CC/C(=N\NC(=O)NCc1cccc(O)c1)c1ccc(O)c(C)c1O
inhibition (enzyme activity, inhibitor; 0.1 µM): -2.3%

COc1cccc(CNC(=O)c2nc3scc(COCc4ccc(C(=O)O)cc4)c3c(=O)[nH]2)c1
remaining binding (cell-free assay, competition with immobilised ligand; 1 µM): 100%

COc1cc2nccc(Oc3ccc(NC(=S)NC(=O)c4ccccc4C)cc3)c2cc1OC
remaining activity (enzyme activity, inhibitor; 0.5 µM): 58.2%

CNC(=O)c1cc(Oc2ccc(NC(=O)Nc3ccc(Cl)c(C(F)(F)F)c3)cc2)ccn1
inhibition (enzyme activity, inhibitor; 10 µM): -30%

CC(C)(C)c1nc2c(s1)c1nc(N)ncc1c1ccc(NS(=O)(=O)c3c(F)cccc3F)c(F)c12
remaining activity (enzyme activity, inhibitor, radiometric; 1 µM): 111%

O=C1Nc2ccc(Cl)cc2C1=Cc1cc(Cl)c(O)c(Cl)c1
remaining signal (cell-free assay; 0.5 µM): 92.1%

COc1cc2ncnc(Nc3ccc(Oc4ccccc4)cc3C)c2cc1OC
inhibition (enzyme activity, inhibitor; 1 µM): 54%

Cc1ccc(NC(=O)c2ccc(C)c(C(F)(F)F)c2)cc1C#Cc1nn(C2CCC(O)CC2)c2ncnc(N)c12 (stereo not shown)
remaining signal (cell-free assay; 10 µM): 67%

O=C1NC(c2ccccn2)Sc2ccccc21 (stereo not shown)
remaining binding (cell-free assay, competition with immobilised ligand; 1 µM): 84%

CN1CC(Oc2cnc(C#N)cc2-c2ccn3nc(NC(=O)C4CC4)cc3c2)C1
inhibition (enzyme activity, inhibitor; 1 µM): 1%

O=c1c2ccccc2[nH]c(=S)n1CCN1CCC(=C(c2ccc(F)cc2)c2ccc(F)cc2)CC1
remaining activity (enzyme activity, inhibitor; 0.5 µM): 95.2%

Nc1cnc(N2CCc3cc(S(=O)(=O)Nc4c(F)cc(Cl)cc4F)cc(N4CCCC4=O)c32)nc1
remaining binding (cell-free assay, competition with immobilised ligand; 1 µM): 100%

COc1cc2c(N3CCN(C(=O)Nc4ccc(OC(C)C)cc4)CC3)ncnc2cc1OCCCN1CCCCC1
remaining signal (cell-free assay; 0.5 µM): 104%

CCCCN(CCCC)C(=O)CN1C[C@H](c2cc(OC)c3c(c2)OCO3)[C@@H](C(=O)O)[C@@H]1CC(C)(C)CCC
remaining binding (cell-free assay, competition with immobilised ligand; 1 µM): 100%

CNC(=O)c1cc2c(Oc3ccc(NC(=O)C4(C(=O)Nc5ccc(F)cc5)CC4)cc3)ccnc2cc1OC
inhibition (enzyme activity, inhibitor, radiometric; 1 µM): 74%

CCCOc1ccc(OC)c(F)c1C(=O)c1ccc(C(=O)N[C@@H]2CNC[C@H]2NC(=O)c2ccc3[nH]ncc3c2)cc1
remaining activity (enzyme activity, inhibitor; 10 µM): 105%

O=C1NC(=O)c2cc(Nc3ccc(F)cc3)c(Nc3ccc(F)cc3)cc21
remaining signal (cell-free assay; 0.5 µM): 96.4%

CCOCCn1cc(C(=O)Nc2ccc(-n3nc(-c4cccnc4)cc3C(F)(F)F)cn2)ccc1=O
remaining binding (cell-free assay, competition with immobilised ligand; 1 µM): 100%

Nc1ncnc2occ(-c3ccc(NC(=O)Nc4cc(C(F)(F)F)ccc4F)cc3)c12
remaining signal (cell-free assay; 20 µM): 9%

C[C@@H]1CCN(C(=O)CC#N)C[C@@H]1N(C)c1ncnc2[nH]ccc12
remaining signal (cell-free assay; 0.5 µM): 104%

O=C(O)[C@@H]1[C@@H](Cn2nnc3ccccc3c2=O)CC[C@H]1C(=O)c1ccc(OCCC2CCOCC2)cc1
remaining binding (cell-free assay, competition with immobilised ligand; 1 µM): 87%

c1nc2c(Nc3ccc4c(c3)OCCO4)nc(Nc3ccc4c(c3)OCCO4)nc2[nH]1
activity vs control (enzyme activity, inhibitor; 10 µM): 5.7%

CC(C)(O)[C@H]1CC[C@H](Nc2ccc3ncc(-c4cccc(C(F)(F)F)c4)n3n2)CC1
remaining activity (enzyme activity, inhibitor; 1 µM): 77.1%

O=C(N1CCS(=O)(=O)CC1)N1C[C@H](c2ccc(OC(F)(F)F)cc2)C[C@H](c2nc(C3CC3)no2)C1
remaining binding (cell-free assay, competition with immobilised ligand; 1 µM): 100%

CCN(CC)c1ccc(C2=NNC(=O)CC2C)cc1[N+](=O)[O-] (stereo not shown)
remaining activity (enzyme activity, inhibitor; 10 µM): 119%

CCN(CC)CCNC(=O)c1c(C)[nH]c(/C=C2\C(=O)Nc3ccc(F)cc32)c1C
inhibition (enzyme activity, inhibitor; 10 µM): 55%

C[C@@H](c1cccc(C#N)c1)n1cc(Cl)cc(C(N)=O)c1=N
remaining binding (cell-free assay, competition with immobilised ligand; 1 µM): 100%

Cc1sc(C(=O)NC2COC2)cc1-n1cc(NC(=O)Nc2c(F)cccc2Cl)cn1
remaining activity (enzyme activity, inhibitor; 10 µM): 90%
